Test: Inhibitory activity against MCP-1 induced Calcium flux in […]
Format: functional, cell-based
Conditions: Homo sapiens, THP-1
How it was run: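 THP-1 cells loaded 30 min with 4 µM Fluo-3 AM at 2 million cells/mL (RPMI, 20 mM HEPES, 0.1% BSA, 5 mM probenecid). Washed into HEPES saline with 1.25 mM CaCl2, 2.5 mM probenecid and 0.1% BSA. Plated at 150,000 cells/well, preincubated 20 min with compound, then stimulated with 10^-7 M hMCP-1. FLIPR fluorescence recorded from 10 s before to 2 min after; maximal signal used.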

SMILES | IC50
CCC(c1ccc(Cl)c(Cl)c1)n1c(S)nc(C(=O)O)c1C(=O)OC (stereo not given) | > 10000 nM
CCC(c1ccc(C(F)(F)F)cc1)n1c(C(=O)OC)cnc1S (stereo not given) | > 10000 nM
COCC(c1ccc(Cl)c(Cl)c1)n1c(C(=O)OC)cnc1S (stereo not given) | 316 nM
CCC(c1cccc(Cl)c1)n1c(C(=O)OC)cnc1S (stereo not given) | > 10000 nM
COC(=O)c1cnc(S)n1C(C)c1ccc(Cl)c(Cl)c1 (stereo not given) | 251 nM
CCC(c1ccc(Cl)c(Cl)c1)n1c(S)nc(C)c1C(=O)OC (stereo not given) | 251 nM
CCCC(c1ccc(Cl)c(Cl)c1)n1c(C(=O)OC)cnc1S (stereo not given) | 158 nM
CCC(c1ccc(Cl)cc1)n1c(C(=O)OC)cnc1S (stereo not given) | > 10000 nM
CCC(c1cccc(Oc2ccccc2)c1)n1c(C(=O)OC)cnc1S (stereo not given) | > 10000 nM
CCC(c1ccc(F)c(F)c1)n1c(C(N)=O)cnc1S (stereo not given) | 501 nM
CCC(c1ccc(Cl)c(Cl)c1)n1c(C(N)=O)cnc1S (stereo not given) | 50.1 nM
CCC(c1ccc(Cl)c(Cl)c1)n1c(S)nc(C(=O)NC)c1C(=O)NC (stereo not given) | 398 nM
CCC(c1cc(Cl)cc(Cl)c1)n1c(C(=O)OC)cnc1S (stereo not given) | > 10000 nM
COC(=O)c1cnc(S)n1C(c1ccc(Cl)c(Cl)c1)c1ccc(Cl)c(Cl)c1 | > 10000 nM
CCC(c1ccc(F)c(F)c1)n1c(C(=O)NC)cnc1S (stereo not given) | 2000 nM
CCC(c1ccc(Cl)c(Cl)c1)n1c(S)nc(C)c1C(=O)NC (stereo not given) | > 10000 nM
CCC(c1ccc(Cl)c(Cl)c1)n1c(S)nc(C(N)=O)c1C(N)=O (stereo not given) | 63.1 nM
CCC(c1ccc(F)c(F)c1)n1c(C(=O)NCC(C)C)cnc1S (stereo not given) | > 10000 nM
CCC(c1ccc(F)c(C(F)(F)F)c1)n1c(S)nc(C(=O)OC)c1C(=O)OC (stereo not given) | 100 nM
CC[C@@H](c1ccc(Cl)c(Cl)c1)n1c(C(=O)OC)cnc1S | 126 nM
CCC(c1ccc(Cl)c(Cl)c1)n1c(C(=O)O)cnc1S (stereo not given) | > 10000 nM
CCC(c1ccc(F)c(F)c1)n1c(C(=O)OC)cnc1S (stereo not given) | 1260 nM
CCC(c1ccccc1Cl)n1c(C(=O)OC)cnc1S (stereo not given) | > 10000 nM
CCC(c1ccc(C(F)(F)F)c(F)c1)n1c(C(=O)OC)cnc1S (stereo not given) | 2000 nM
CC[C@@H](c1ccc(Cl)c(Cl)c1)n1c(S)nc(C(=O)OC)c1C(=O)OC | 7.94 nM
CCC(c1ccc(C)c(C)c1)n1c(C(=O)OC)cnc1S (stereo not given) | > 10000 nM
COC(=O)c1cnc(S)n1C(c1ccc(Cl)c(Cl)c1)C1CC1 (stereo not given) | 2000 nM
COC(=O)c1cnc(S)n1C(c1ccc(Cl)c(Cl)c1)C1CCCCC1 (stereo not given) | 10000 nM

SMILES | IC50
CCC(c1ccc(Cl)c(Cl)c1)n1c(C(=O)NC)cnc1S (stereo not given) | 316 nM
CCCCNC(=O)c1cnc(S)n1C(CC)c1ccc(F)c(F)c1 (stereo not given) | > 10000 nM
CCC(c1cc(F)cc(F)c1)n1c(C(=O)OC)cnc1S (stereo not given) | > 10000 nM
CCC(c1ccc(Cl)c(Cl)c1)n1c(CO)cnc1S (stereo not given) | > 10000 nM
CCC(c1ccc(F)c(F)c1)n1c(S)nc(C(=O)OC)c1C(=O)OC (stereo not given) | 10 nM
CC[C@@H](c1ccc(Cl)c(Cl)c1)n1c(C(N)=O)cnc1S | 39.8 nM
CCC(c1ccccc1)n1c(C(=O)OC)cnc1S (stereo not given) | > 10000 nM
CCC(c1ccc(Cl)c(Cl)c1)n1c(S)nc(C(=O)OC)c1C(=O)OC (stereo not given) | 10 nM
CCC(c1ccc(Cl)c(Cl)c1)n1c(S)nc(C(N)=O)c1C#N (stereo not given) | 126 nM
CCC(c1ccc(F)c(F)c1)n1c(C(=O)N2CCOCC2)cnc1S (stereo not given) | > 10000 nM
CCC(c1ccc(Cl)c(Cl)c1)n1c(C(=O)OC)cnc1S (stereo not given) | 200 nM
CCC(c1ccc(F)c(F)c1)n1c(C(=O)N2CCCC2)cnc1S (stereo not given) | > 10000 nM
CC[C@H](c1ccc(Cl)c(Cl)c1)n1c(C(=O)OC)cnc1S | 1580 nM
CCC(c1ccc(Br)c(Br)c1)n1c(C(=O)OC)cnc1S (stereo not given) | 251 nM
CCC(c1ccc(C(F)(F)F)c(F)c1)n1c(S)nc(C(=O)OC)c1C(=O)OC (stereo not given) | 20 nM
CCC(c1ccc(Cl)c(Cl)c1)n1c(S)nc(C(=O)OC)c1C#N (stereo not given) | 39.8 nM
CC[C@H](c1ccc(Cl)c(Cl)c1)n1c(C(N)=O)cnc1S | 10000 nM
CCOC(=O)c1cnc(S)n1C(CC)c1ccc(F)c(F)c1 (stereo not given) | 316 nM
CCC(c1ccc(OC)c(OC)c1)n1c(C(=O)OC)cnc1S (stereo not given) | > 10000 nM
CC[C@H](c1ccc(F)c(F)c1)n1c(S)nc(C(=O)OC)c1C(=O)OC | 2000 nM
CC[C@@H](c1ccc(F)c(F)c1)n1c(S)nc(C(=O)OC)c1C(=O)OC | 7.94 nM
CCC(c1ccc(F)c(C(F)(F)F)c1)n1c(C(=O)OC)cnc1S (stereo not given) | 1000 nM
CCC(c1ccc(F)c(F)c1)n1c(C(=O)N2CCCCC2)cnc1S (stereo not given) | > 10000 nM
CCC(c1ccc(Cl)c(Cl)c1)n1c(C(=O)OC(C)C)cnc1S (stereo not given) | 316 nM
COC(=O)c1cnc(S)n1C(C)(C)c1ccc(Cl)c(Cl)c1 | > 10000 nM
COC(=O)c1cnc(S)n1C(c1ccc(Cl)c(Cl)c1)c1cccs1 (stereo not given) | > 10000 nM
CCC(c1ccc(Cl)c(Cl)c1)n1c(C#N)cnc1S (stereo not given) | 631 nM
